From ChEMBL document CHEMBL4513216, “Probing the Open Global Health Chemical Diversity Library for Multistage-Active Starting Points for Next-Generation Antimalarials” (ACS Infect Dis, 2020)

Assay: Toxicity liver stage against HepG2, at 10uM
Type: cell-based
Parameters: test concentration 10 uM, cell line HepG2-A16-CD81EGFP
Settings: human, HepG2-A16-CD81EGFP cells; read-out: INHIBITION
Summary of the method: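 Uninfected HepG2-A16-CD81EGFP cells, 3 × 10^3 per well, 1536-well, plated on prespotted compound at 10 μM final, parasite-free screening media added to match infected plates; puromycin 10 μM positive, DMSO 0.5% negative; run in parallel with 48 h PbLuc assay at 37 °C, 5% CO2; viability by CellTiter-Glo luminescence, normalized to controls.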

| SMILES | cytotoxicity at 10 µM |
| --- | --- |
| Cc1ccccc1C1CN(c2cnn(C)c(=O)c2Cl)CCO1 (stereo unspecified) | -19.4% |
| OC(COc1ccc2c(c1)OCO2)CN1CC(n2cccn2)C1 (stereo unspecified) | -6.17% |
| Cc1nnc2n1CCN(C(=O)CN1C(=O)CCOc3ccccc31)C2 | 4.48% |
| CCCN1CCC(C(=O)NCCN(CC)c2ccccc2C)CC1 | 15.7% |
| Cc1cnn(CCC(=O)Nc2cccnc2N2CCC(CO)CC2)c1 | -2% |
| O=C(NC1CCN(c2ncccn2)CC1)c1cccc(-n2ccnc2)c1 | -1.17% |
| CC(=O)c1ccc(OCC(=O)NC(C)CCc2ccco2)cc1 (stereo unspecified) | -9.96% |
| Cc1cc(NC(=O)NCCc2ccsc2)n(C)n1 | 12.3% |
| CCOCC1c2c(ncn2C)CCN1C(=O)c1ccoc1 (stereo unspecified) | -103% |
| O=C(c1cocn1)N1CCC[C@]2(C[C@@H](OCC3CC3)CO2)C1 | -76.4% |
| O=C(c1ccsc1)N1CC[C@@H](N2CCOCC2)[C@@H]1Cc1ccccc1 | -71.8% |
| COc1ccccc1OC1CCN(c2ccncc2)CC1 | 3.33% |
| COCCN(CCOC)C(=O)c1c[nH]nc1-c1cccc(F)c1 | -0.25% |
| CCc1cc(N2C[C@H](C3CC3)[C@@H](N)C2)nc(N2CCCC2)n1 | 0.334% |
| CS(=O)(=O)CCN1C[C@H](NC(=O)c2cnc(O)cn2)[C@@H](C2CC2)C1 | 9.24% |
| CC(C)CN(Cc1cnn(C)c1)C(=O)C1COc2ccccc2C1 (stereo unspecified) | 0.956% |
| COc1ccc(OCC2CCCN(c3nc(CO)cs3)C2)cc1 (stereo unspecified) | -0.715% |
| CSc1cccc(CN2CCC(CCC(=O)NCCN(C)C)CC2)c1 | -11.9% |
| CC1(Cc2ccccn2)NCCc2[nH]cnc21 (stereo unspecified) | -5.18% |

| SMILES | cytotoxicity at 10 µM |
| --- | --- |
| CC(C)(O)c1cn(C2CCN(C(=O)CCC(F)(F)F)CC2)nn1 | 1.93% |
| CN(Cc1ccon1)c1nc(-c2ccccn2)nc2c1CCNCC2 | -2.45% |
| Cc1nonc1C1CCCN1CCC(=O)N1CCc2ccccc2C1 (stereo unspecified) | -11.2% |
| COC(=O)C(C)(C)NC(=O)c1cc(COc2ccccc2OC)[nH]n1 | -4.83% |
| COCCC1CCN(CC(C)n2cnc3ccccc32)CC1 (stereo unspecified) | 6.67% |
| CCN1CCN(C[C@H]2CC[C@@H](Cc3ccc4c(c3)OCO4)O2)CC1 | -5.97% |
| N#Cc1c(N)nc2c(c1C1CCOC1)CCc1cc(O)ccc1-2 (stereo unspecified) | 23.4% |
| Cn1c(C(=O)N2CCc3[nH]cnc3C2C(=O)O)ccc1-c1ccccc1 (stereo unspecified) | -0.392% |
| CCN(CC)C(=O)[C@@H]1C[C@H](N)CN1C(=O)c1cc2c([nH]c1=O)CCC2 | -1.94% |
| Cc1cc(CN(C)CCC(O)c2ccccc2)nn1C (stereo unspecified) | -17.3% |
| O=C(NCCc1ccncc1)c1ccc(S(=O)(=O)NC2CCC2)cc1 | -7.54% |
| O=C(c1c[nH]nc1-c1cccc(F)c1)N1CCNC(c2ccccc2)C1 (stereo unspecified) | -3.68% |
| COc1ccc(C(=O)C2CCCN(Cc3ccncc3)C2)c(OC)c1 (stereo unspecified) | -15.7% |
| CCCc1nc(C(C)(C)NC(=O)C2CC(=O)N(CCOC)C2)no1 (stereo unspecified) | -8.12% |
| CN(Cc1nccn1C)C1CCN(CCc2ccccn2)CC1 | -8.78% |
| COc1ccnc(N2CCN(C(=O)COCC(F)(F)F)CC2)n1 | -9.36% |
| Cc1nc(C)n(CC2CCCCN2CC(=O)Nc2c(C)n[nH]c2C)n1 (stereo unspecified) | -12.7% |
| CC(C(=O)NCc1ccnc(N2CCOCC2)c1)n1cccn1 (stereo unspecified) | -6.28% |
| CC1CN(CCOc2cccc(C#N)c2)CCN1Cc1nccn1C (stereo unspecified) | -2.81% |

| SMILES | cytotoxicity at 10 µM |
| --- | --- |
| Cc1nc2n(n1)CC(NCCC(=O)Nc1cc(C)on1)CC2 (stereo unspecified) | -10.5% |
| CN(C)c1ncccc1CNS(=O)(=O)c1ccc(C(N)=O)cc1 | -4.08% |
| CC(C)(C)c1n[nH]c(C2CN(Cc3nnc(C4CC4)o3)CCO2)n1 (stereo unspecified) | -6.55% |
| Cc1cc(C)n(CC2CCCCN2C(=O)c2ccsc2)n1 (stereo unspecified) | -10.3% |
| Cc1cnn(CC(C)NCc2csc(-c3ncccn3)n2)c1 (stereo unspecified) | -6.94% |
| CCCN(CC1COc2ccccc2O1)C(=O)CCn1cncn1 (stereo unspecified) | -0.627% |
| CCc1noc(C(C)N2CCN(Cc3nnc(C4CC4)o3)CC2)n1 (stereo unspecified) | -4.79% |
| CC(C)c1nc(C(=O)N2CCCC(n3cncn3)C2)c[nH]1 (stereo unspecified) | -2.48% |
| CCOCC(=O)N1CCC2(CC1)COCCN2CCN(C)C | -0.464% |
| Cc1nc(-c2cncnc2C2CCCNC2)no1 (stereo unspecified) | 6.88% |
| Cc1ccc2c(c1)C(NC(=O)N(C)C)CC21CCN(C(C)C)CC1 (stereo unspecified) | -0.493% |
| O=C(c1ccncc1F)N1CCc2ncnc(C3CC3)c2CC1 | -78.4% |
| O=C(Nc1ccccc1)C1CN(Cc2ccsc2)CC12CCOCC2 (stereo unspecified) | 6.58% |
| Cc1ccc(CN2CCn3cc(CN(C)Cc4ccco4)nc3C2)o1 | -1.09% |
| O=C(NCC1CC1)C1CCC2(CCN(C(=O)c3ccccn3)CC2)O1 (stereo unspecified) | 9.74% |
| Cc1nnn2c1COC(CNCc1nccs1)C2 (stereo unspecified) | 1.71% |
| CN(C)C(=O)COC[C@]12COC[C@H]1CN(Cc1ccco1)C2 | -0.522% |
| CN(C)C(=O)N1CCOCC2(CCN(c3ccccn3)C2)C1 (stereo unspecified) | 1.6% |
